From ChEMBL document CHEMBL2311405, “Synthesis and biological evaluation of indenoisoquinolines that inhibit both tyrosyl-DNA phosphodiesterase I (Tdp1) and topoisomerase I (Top1)” (J Med Chem, 2013)
Active and inactive are the calls of the source. No cut-off for these calls is given here.

How the values were obtained:
[1] = target: T1, DNA topoisomerase 1 (Homo sapiens) (UniProt P11387); assay: Inhibition of recombinant Top1 (unknown origin) using 3'-[32P]-end-labeled 117 bp oligonucleotide as substrate after 20 mins by SDS-PAGE analysis relative to 1 uM MJ-3-65
T1 sequence (whole entry): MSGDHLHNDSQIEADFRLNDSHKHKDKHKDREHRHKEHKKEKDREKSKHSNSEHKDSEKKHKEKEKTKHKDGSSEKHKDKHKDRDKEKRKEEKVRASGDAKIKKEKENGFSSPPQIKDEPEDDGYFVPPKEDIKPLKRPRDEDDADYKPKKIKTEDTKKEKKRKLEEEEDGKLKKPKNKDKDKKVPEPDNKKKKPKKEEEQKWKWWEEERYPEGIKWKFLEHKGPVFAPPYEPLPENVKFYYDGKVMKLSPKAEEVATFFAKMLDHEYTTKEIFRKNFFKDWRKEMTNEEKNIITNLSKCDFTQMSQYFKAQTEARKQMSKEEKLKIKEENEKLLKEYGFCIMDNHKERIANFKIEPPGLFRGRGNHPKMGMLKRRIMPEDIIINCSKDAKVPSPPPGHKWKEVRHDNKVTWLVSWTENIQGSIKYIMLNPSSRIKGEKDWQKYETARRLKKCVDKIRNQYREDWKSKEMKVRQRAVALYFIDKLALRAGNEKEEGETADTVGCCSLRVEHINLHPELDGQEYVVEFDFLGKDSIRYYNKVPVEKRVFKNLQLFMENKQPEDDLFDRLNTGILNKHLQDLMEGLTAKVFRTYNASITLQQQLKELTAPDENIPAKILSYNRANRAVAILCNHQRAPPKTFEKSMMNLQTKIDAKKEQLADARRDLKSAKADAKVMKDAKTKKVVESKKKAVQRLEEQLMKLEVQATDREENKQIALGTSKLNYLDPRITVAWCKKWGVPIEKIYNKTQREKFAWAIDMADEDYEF

[2] = target: T1, DNA topoisomerase 1 (Homo sapiens); assay: Inhibition of recombinant Top1 (unknown origin) using 3'-[32P]-end-labeled 117 bp oligonucleotide as substrate after 20 mins by SDS-PAGE analysis
Method in brief: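 3′-[32P]-end-labeled 117-bp DNA at 2 nM incubated with recombinant Top1 at 25 °C for 20 min across a range of compound concentrations. Stopped with SDS (0.5% final) plus formamide loading dye, then 20% denaturing PAGE. Dried gels were phosphorimaged.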

[3] = target: Tyrosyl-DNA phosphodiesterase 1 (Homo sapiens, UniProt Q9NUW8); assay: Inhibition of recombinant Tdp1 (unknown origin) using 5'-[32P]-labeled single-stranded DNA oligonucleotide containing 3'-phosphotyrosine as substrate after 15 mins by PAGE analysis
Tyrosyl-DNA phosphodiesterase 1, sequence (Q9NUW8 whole entry): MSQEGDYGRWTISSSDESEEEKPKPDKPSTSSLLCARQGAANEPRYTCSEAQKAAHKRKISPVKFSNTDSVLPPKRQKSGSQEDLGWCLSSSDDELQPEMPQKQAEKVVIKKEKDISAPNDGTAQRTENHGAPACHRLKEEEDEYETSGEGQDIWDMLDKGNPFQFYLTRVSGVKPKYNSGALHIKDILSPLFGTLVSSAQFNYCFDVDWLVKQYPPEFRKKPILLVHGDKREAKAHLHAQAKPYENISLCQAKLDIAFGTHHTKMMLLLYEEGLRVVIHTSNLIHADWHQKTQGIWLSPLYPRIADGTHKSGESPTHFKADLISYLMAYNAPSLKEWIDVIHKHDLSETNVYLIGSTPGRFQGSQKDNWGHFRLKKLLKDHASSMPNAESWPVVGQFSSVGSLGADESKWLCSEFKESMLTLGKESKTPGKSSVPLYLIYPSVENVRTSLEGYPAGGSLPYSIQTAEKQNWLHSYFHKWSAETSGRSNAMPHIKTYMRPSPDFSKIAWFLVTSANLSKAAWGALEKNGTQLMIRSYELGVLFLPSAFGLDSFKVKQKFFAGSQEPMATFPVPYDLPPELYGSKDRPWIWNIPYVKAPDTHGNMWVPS

HCT-116 = assay: Growth inhibition of human HCT116 cells; assay type: functional
OVCAR-3 = assay: Growth inhibition of human OVCAR3 cells; assay type: functional
UACC-62 = assay: Growth inhibition of human UACC62 cells; assay type: functional
SN12C = assay: Growth inhibition of human SN12C cells; assay type: functional
HOP-62 = assay: Growth inhibition of human HOP62 cells; assay type: functional
SF-539 = assay: Growth inhibition of human SF539 cells; assay type: functional
Method in brief: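 Human cancer cell line panel, compounds tested at concentrations up to 10 μM. GI50 per cell line is the mean of two determinations where a standard error is given, otherwise from one determination.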

DU-145 = assay: Growth inhibition of human DU145 cells; assay type: functional
MDA-MB-435 = assay: Growth inhibition of human MDA-MB-435 cells; assay type: functional

For CC(=O)Nc1ccc2c3c(n(CCCN=[N+]=[N-])c(=O)c2c1)-c1ccccc1C3=O, the inhibition [1] was “Active”.

In the case of COC(=O)C(=O)Nc1ccc2c3c(n(C)c(=O)c2c1)-c1ccccc1C3=O, the inhibition [2] is reported as “inactive” and the IC50 [3] is reported as over 111 µM.

In the case of CC(C)(C)OC(=O)NCCCn1c2c(c3ccc(NC(=O)CCCC(=O)O)cc3c1=O)C(=O)c1ccccc1-2, the inhibition [2] is reported as “inactive” and the IC50 [3] is reported as over 111 µM.

In the case of COc1ccc2c(c1)-c1c(c3ccc([N+](=O)[O-])cc3c(=O)n1CCCN1CCOCC1)C2=O, the IC50 [3] is reported as over 111 µM and the inhibition [1] is reported as “Active”.

For NCCCn1c2c(c3ccc(NC(=O)CC(=O)O)cc3c1=O)C(=O)c1ccccc1-2, the inhibition [2] was “inactive” and the IC50 [3] was over 111 µM.

With COc1ccc2c(c1)C(=O)c1c-2n(CCCN)c(=O)c2cc(N)ccc12 the GI50 (HCT-116) was under 0.01 µM, the GI50 (OVCAR-3) was 0.02 µM and the GI50 (UACC-62) was 0.1 µM. The GI50 (SN12C) was under 0.01 µM, the GI50 (HOP-62) was under 0.01 µM and the GI50 (SF-539) was 0.03 µM. The GI50 (DU-145) was under 0.01 µM and the GI50 (MDA-MB-435) was 0.12 µM.

COC(=O)CCCC(=O)Nc1ccc2c3c(n(C)c(=O)c2c1)-c1ccccc1C3=O was tested, and the inhibition [2] was “inactive” and the IC50 [3] was over 111 µM.

NCCCn1c2c(c3ccc(NCC(=O)O)cc3c1=O)C(=O)c1ccccc1-2 was tested, and the GI50 (HCT-116) was 0.33 µM, the GI50 (OVCAR-3) was 1.6 µM and the GI50 (UACC-62) was 0.72 µM. For the same molecule, the GI50 (SN12C) was 0.49 µM, the GI50 (HOP-62) was 0.65 µM and the GI50 (SF-539) was 1.79 µM. For the same molecule, the GI50 (DU-145) was 1.51 µM, the inhibition [2] was “inactive” and the GI50 (MDA-MB-435) was 1.14 µM.

With CC(=O)Nc1ccc2c3c(n(CCCO)c(=O)c2c1)-c1ccccc1C3=O the inhibition [2] was “inactive”.

Molecule COc1ccc2c(c1)C(=O)c1c-2n(CCCN)c(=O)c2cc(I)ccc12 has a GI50 (HCT-116) of 0.07 µM, a GI50 (OVCAR-3) of 1.32 µM and a GI50 (UACC-62) of 0.14 µM. The GI50 (SN12C) was 0.05 µM, the GI50 (HOP-62) was 0.14 µM and the GI50 (SF-539) was 0.39 µM. The GI50 (DU-145) was 0.05 µM and the GI50 (MDA-MB-435) was 0.96 µM.

CN(C)CCCn1c2c(c3ccc(C#N)cc3c1=O)C(=O)c1ccccc1-2 showed a GI50 (HCT-116) of 0.05 µM, a GI50 (OVCAR-3) of 1.72 µM and a GI50 (UACC-62) of 0.19 µM. For the same molecule, the GI50 (SN12C) was 0.19 µM, the GI50 (HOP-62) was 0.26 µM and the GI50 (SF-539) was 1.12 µM. The GI50 (DU-145) was 0.24 µM, the inhibition [1] was “Active” and the GI50 (MDA-MB-435) was 0.62 µM.

COc1ccc2c(c1)-c1c(c3ccc([N+](=O)[O-])cc3c(=O)n1CCCN)C2=O gave a GI50 (HCT-116) of 0.06 µM, a GI50 (OVCAR-3) of 0.54 µM and a GI50 (SN12C) of 0.15 µM. For the same molecule, the GI50 (SF-539) was 0.61 µM, the GI50 (DU-145) was 0.18 µM and the inhibition [1] was “Active”. It also gave a GI50 (MDA-MB-435) of 0.58 µM.

In the case of NCCCn1c2c(c3ccc(NC(=O)CCCC(=O)O)cc3c1=O)C(=O)c1ccccc1-2, the inhibition [2] is reported as “inactive” and the IC50 [3] is reported as over 111 µM.

In the case of COC(=O)CC(=O)Nc1ccc2c3c(n(CCCN)c(=O)c2c1)-c1ccccc1C3=O, the GI50 (HCT-116) is reported as 0.54 µM, the GI50 (OVCAR-3) is reported as 3.22 µM and the GI50 (UACC-62) is reported as 1.69 µM. It also gave a GI50 (SN12C) of 1.46 µM, a GI50 (HOP-62) of 1.56 µM and a GI50 (SF-539) of 4.03 µM. It also gave a GI50 (DU-145) of 1.57 µM, an IC50 [3] of 18 µM and a GI50 (MDA-MB-435) of 2.33 µM.

COC(=O)CCCCC(=O)Nc1ccc2c3c(n(C)c(=O)c2c1)-c1ccccc1C3=O was tested, and the inhibition [2] was “inactive” and the IC50 [3] was over 111 µM.

Cn1c2c(c3ccc(NC(=O)C(=O)O)cc3c1=O)C(=O)c1ccccc1-2 was tested, and the inhibition [1] was “Active”.

In the case of COc1ccc2c(c1)-c1c(c3ccc([N+](=O)[O-])cc3c(=O)n1CCCN=[N+]=[N-])C2=O, the inhibition [2] is reported as “inactive” and the IC50 [3] is reported as over 111 µM.

COC(=O)CC(=O)Nc1ccc2c3c(n(CCCNC(=O)OC(C)(C)C)c(=O)c2c1)-c1ccccc1C3=O was tested, and the inhibition [2] was “inactive” and the IC50 [3] was over 111 µM.

In the case of N#Cc1ccc2c3c(n(CCCN4CCOCC4)c(=O)c2c1)-c1ccccc1C3=O, the IC50 [3] is reported as over 111 µM and the inhibition [1] is reported as “Active”.

In the case of NCCCn1c2c(c3ccc(NC(=O)CCCCC(=O)O)cc3c1=O)C(=O)c1ccccc1-2, the inhibition [2] is reported as “inactive” and the IC50 [3] is reported as over 111 µM.

With COc1ccc2c(c1)-c1c(c3ccc([N+](=O)[O-])cc3c(=O)n1CCCBr)C2=O the IC50 [3] was over 111 µM and the inhibition [1] was “Active”.

For CC(C)(C)OC(=O)NCCCn1c2c(c3ccc(NCC(=O)O)cc3c1=O)C(=O)c1ccccc1-2, the inhibition [2] was “inactive” and the IC50 [3] was over 111 µM.
